Values after ≈ are worked out from the molar mass of the structure shown.
Legend:
Aspergillus fumigatus = experiment: Antifungal activity against Aspergillus fumigatus MTCC 3008 after 48 hrs by broth microdilution method; type: functional; conditions: MTCC 3008, 48 h
Streptococcus pneumoniae = experiment: Antibacterial activity against Streptococcus pneumoniae MTCC 1936 after 24 hrs by broth microdilution method; type: functional; conditions: MTCC 1936, 24 h
Bacillus subtilis = experiment: Antibacterial activity against Bacillus subtilis MTCC 441 after 24 hrs by broth microdilution method; type: functional; conditions: MTCC 441, 24 h
[1] = test system: Mycobacterium tuberculosis; experiment: Antimycobacterial activity against Mycobacterium tuberculosis H37Rv at 250 ug/ml; type: functional
Method in brief: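 M. tuberculosis H37Rv tested on L.J. (Löwenstein–Jensen) medium.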

Escherichia coli = experiment: Antibacterial activity against Escherichia coli MTCC 443 after 24 hrs by broth microdilution method; type: functional; conditions: MTCC 443, 24 h
Salmonella typhi = experiment: Antibacterial activity against Salmonella typhi MTCC 98 after 24 hrs by broth microdilution method; type: functional, Salmonella enterica subsp. enterica serovar Typhi; conditions: Salmonella enterica, MTCC 98, 24 h
Vibrio cholerae = experiment: Antibacterial activity against Vibrio cholerae MTCC 3906 after 24 hrs by broth microdilution method; type: functional; conditions: MTCC 3906, 24 h
Candida albicans = experiment: Antifungal activity against Candida albicans MTCC 227 after 48 hrs by broth microdilution method; type: functional; conditions: MTCC 227, 48 h
Clostridium tetani = experiment: Antibacterial activity against Clostridium tetani MTCC 449 after 24 hrs by broth microdilution method; type: functional; conditions: MTCC 449, 24 h
[2] = Antioxidant activity assessed as ascorbic acid equivalent ferric ion reducing activity per 100 gram at 200 ug/ml by FRAP assay; type: functional

Cc1nn(-c2ccccc2)c2c1[C@@H]1c3cc4ccccc4nc3SC[C@@H]1CO2
MIC (Aspergillus fumigatus): 500 µg/mL (≈ 1300 µM)
MIC (Streptococcus pneumoniae): 200 µg/mL (≈ 519 µM)
MIC (Bacillus subtilis): 200 µg/mL (≈ 519 µM)
inhibition at 250 µg/mL [1]: 87%
MIC (Escherichia coli): 100 µg/mL (≈ 259 µM)
MIC (Salmonella typhi): 125 µg/mL (≈ 324 µM)
MIC (Vibrio cholerae): 100 µg/mL (≈ 259 µM)
MIC (Candida albicans): 500 µg/mL (≈ 1300 µM)
MIC (Clostridium tetani): 62.5 µg/mL (≈ 162 µM)
Activity [2]: 126 mmol

Cc1ccc(-n2nc(C)c3c2OC[C@H]2CSc4nc5c(C)cccc5cc4[C@@H]32)cc1
MIC (Aspergillus fumigatus): 200 µg/mL (≈ 484 µM)
MIC (Streptococcus pneumoniae): 200 µg/mL (≈ 484 µM)
MIC (Bacillus subtilis): 200 µg/mL (≈ 484 µM)
inhibition at 250 µg/mL [1]: 63%
MIC (Escherichia coli): 100 µg/mL (≈ 242 µM)
MIC (Salmonella typhi): 125 µg/mL (≈ 302 µM)
MIC (Vibrio cholerae): 125 µg/mL (≈ 302 µM)
MIC (Candida albicans): 1000 µg/mL (≈ 2420 µM)
MIC (Clostridium tetani): 250 µg/mL (≈ 605 µM)
Activity [2]: 112 mmol

Cc1ccc(-n2nc(C)c3c2OC(C)(C)[C@H]2CSc4nc5c(C)cccc5cc4[C@@H]32)cc1 (single isomer, unassigned)
MIC (Aspergillus fumigatus): 500 µg/mL (≈ 1130 µM)
MIC (Streptococcus pneumoniae): 100 µg/mL (≈ 226 µM)
MIC (Bacillus subtilis): 100 µg/mL (≈ 226 µM)
inhibition at 250 µg/mL [1]: 91%
MIC (Escherichia coli): 125 µg/mL (≈ 283 µM)
MIC (Salmonella typhi): 125 µg/mL (≈ 283 µM)
MIC (Vibrio cholerae): 200 µg/mL (≈ 453 µM)
MIC (Candida albicans): 250 µg/mL (≈ 566 µM)
MIC (Clostridium tetani): 200 µg/mL (≈ 453 µM)
Activity [2]: 161 mmol

Cc1nn(-c2ccccc2Cl)c2c1[C@@H]1c3cc4ccccc4nc3SC[C@@H]1CO2
MIC (Aspergillus fumigatus): > 1000 µg/mL
MIC (Streptococcus pneumoniae): 100 µg/mL (≈ 238 µM)
MIC (Bacillus subtilis): 125 µg/mL (≈ 298 µM)
inhibition at 250 µg/mL [1]: 52%
MIC (Escherichia coli): 250 µg/mL (≈ 595 µM)
MIC (Salmonella typhi): 250 µg/mL (≈ 595 µM)
MIC (Vibrio cholerae): 250 µg/mL (≈ 595 µM)
MIC (Candida albicans): 1000 µg/mL (≈ 2380 µM)
MIC (Clostridium tetani): 250 µg/mL (≈ 595 µM)
Activity [2]: 90.9 mmol

Cc1nn(-c2cccc(Cl)c2)c2c1[C@@H]1c3c(ccc4c(C)cc(=O)oc34)OC[C@@H]1C(C)(C)O2
MIC (Aspergillus fumigatus): 1000 µg/mL (≈ 2160 µM)
MIC (Streptococcus pneumoniae): 62.5 µg/mL (≈ 135 µM)
MIC (Bacillus subtilis): 200 µg/mL (≈ 432 µM)
inhibition at 250 µg/mL [1]: 29%
MIC (Escherichia coli): 200 µg/mL (≈ 432 µM)
MIC (Salmonella typhi): 200 µg/mL (≈ 432 µM)
MIC (Vibrio cholerae): 250 µg/mL (≈ 540 µM)
MIC (Candida albicans): 500 µg/mL (≈ 1080 µM)
MIC (Clostridium tetani): 200 µg/mL (≈ 432 µM)
Activity [2]: 225 mmol

Cc1ccc(-n2nc(C)c3c2OC[C@H]2CSc4nc5ccccc5cc4[C@@H]32)cc1
MIC (Aspergillus fumigatus): 1000 µg/mL (≈ 2500 µM)
MIC (Streptococcus pneumoniae): 62.5 µg/mL (≈ 156 µM)
MIC (Bacillus subtilis): 200 µg/mL (≈ 501 µM)
inhibition at 250 µg/mL [1]: 33%
MIC (Escherichia coli): 125 µg/mL (≈ 313 µM)
MIC (Salmonella typhi): 125 µg/mL (≈ 313 µM)
MIC (Vibrio cholerae): 200 µg/mL (≈ 501 µM)
MIC (Candida albicans): 1000 µg/mL (≈ 2500 µM)
MIC (Clostridium tetani): 200 µg/mL (≈ 501 µM)
Activity [2]: 121 mmol

Source: ChEMBL document CHEMBL2331438, “An efficient domino reaction in ionic liquid: synthesis and biological evaluation of some pyrano- and thiopyrano-fused heterocycles” (2013)
